The source made the active and inactive calls. No cut-off for these calls is given here.
Experiments:
[1] = target: T1, G-protein coupled receptor 35 (Homo sapiens, UniProt Q9HC97); assay: Agonist activity at GPR35 in human HT-29 cells by DMR assay; type: cell-based
Summary of the method: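 HT-29 cells with endogenous GPR35, grown in McCoy's 5A with 10% FBS at 37 °C/5% CO2, seeded overnight to a confluent monolayer on resonant waveguide grating biosensor plates. Cells were washed, kept in HBSS for 1 h in the reader, and given a 2 min baseline before compound addition. Mean ± sd, two independent runs × four replicates (n=8).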

[2] = target: T1, G-protein coupled receptor 35; assay: Agonist activity at GPR35 in human HT-29 cells assessed as induction of cell desensitization to 1 uM zaprinast preincubated for 1 hr followed by zaprinast stimulation measured after 8 minutes by DMR assay; type: cell-based
Summary of the method: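 Desensitization format in HT-29 cells on resonant waveguide grating biosensor plates, held in HBSS. […] Mean ± sd, two independent measurements, each with four replicates (n=8).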

[3] = target: T1, G-protein coupled receptor 35; assay: Agonist activity at GPR35 in human HT-29 cells in presence of antagonist ML-145 by DMR assay; type: cell-based
Summary of the method: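 HT-29 DMR antagonist format: ML-145 was titrated against the coumarin agonist, each agonist given at its EC80–EC100 dose. Cells were kept in HBSS and equilibrated 1 h in the reader. IC50 was calculated from the DMR amplitude at 8 min post-stimulation. Mean ± sd, two independent measurements × four replicates (n=8).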

[4] = target: T1, G-protein coupled receptor 35; assay: Agonist activity at human GPR35 expressed in CHO-K1 cells after 90 mins by beta-arrestin 2 recruitment assay; type: cell-based
[5] = target: T1, G-protein coupled receptor 35; assay: Agonist activity at human GPR35 expressed in CHO-K1 cells by DMR assay; type: cell-based
[6] = target: T1, G-protein coupled receptor 35; assay: Agonist activity at TEV protease cleavage site linked GAL4-VP16-fused GPR35 in human Tango GPR35-bla U2OS cells assessed as induction of TEV protease-tagged beta-arrestin recruitment incubated for 5 hrs by beta-lactamase reporter gene assay
[7] = target: T1, G-protein coupled receptor 35; assay: Agonist activity at TEV protease cleavage site linked GAL4-VP16-fused GPR35 in human Tango GPR35-bla U2OS cells assessed as induction of TEV protease-tagged beta-arrestin recruitment incubated for 5 hrs by beta-lactamase reporter gene assay relative to zaprinast
[8] = target: Histamine H1 receptor (Homo sapiens) (UniProt P35367); assay: Agonist activity at histamine H1 receptor in human A431 cells at 1 uM preincubated for 1 hr followed by histamine addition by DMR assay; type: cell-based
[9] = target: Hydroxycarboxylic acid receptor 2 (Homo sapiens) (UniProt Q8TDS4); assay: Agonist activity at GPR109a receptor in human A431 cells at 1 uM preincubated for 1 hr followed by niacin addition by DMR assay; type: cell-based
[10] = target: Beta-2 adrenergic receptor (Homo sapiens) (UniProt P07550); assay: Agonist activity at beta2 adrenergic receptor in human A431 cells at 1 uM preincubated for 1 hr followed by epinephrine addition by DMR assay; type: cell-based
[11] = target: T2, Type-1 angiotensin II receptor (Homo sapiens) (UniProt P30556); assay: Agonist activity at angiotensin AT1 receptor in human A549 cells at 1 uM preincubated for 1 hr followed by angiotensin 2 addition by DMR assay; type: cell-based
T2 sequence (whole entry): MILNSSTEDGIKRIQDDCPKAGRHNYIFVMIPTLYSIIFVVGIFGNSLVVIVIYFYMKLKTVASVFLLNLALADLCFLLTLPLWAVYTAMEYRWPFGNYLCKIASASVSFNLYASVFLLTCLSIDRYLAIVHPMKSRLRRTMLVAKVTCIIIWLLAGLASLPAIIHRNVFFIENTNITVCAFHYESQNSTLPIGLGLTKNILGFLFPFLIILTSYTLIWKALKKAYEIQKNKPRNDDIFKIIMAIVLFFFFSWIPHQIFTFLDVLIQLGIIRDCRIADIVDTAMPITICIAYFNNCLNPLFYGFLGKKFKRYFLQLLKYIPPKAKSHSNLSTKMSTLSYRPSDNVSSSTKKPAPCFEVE

[12] = target: T3, B2 bradykinin receptor (Homo sapiens) (UniProt P30411); assay: Agonist activity at bradykinin B2 receptor in human A549 cells at 1 uM preincubated for 1 hr followed by bradykinin addition by DMR assay; type: cell-based
T3 sequence (whole entry): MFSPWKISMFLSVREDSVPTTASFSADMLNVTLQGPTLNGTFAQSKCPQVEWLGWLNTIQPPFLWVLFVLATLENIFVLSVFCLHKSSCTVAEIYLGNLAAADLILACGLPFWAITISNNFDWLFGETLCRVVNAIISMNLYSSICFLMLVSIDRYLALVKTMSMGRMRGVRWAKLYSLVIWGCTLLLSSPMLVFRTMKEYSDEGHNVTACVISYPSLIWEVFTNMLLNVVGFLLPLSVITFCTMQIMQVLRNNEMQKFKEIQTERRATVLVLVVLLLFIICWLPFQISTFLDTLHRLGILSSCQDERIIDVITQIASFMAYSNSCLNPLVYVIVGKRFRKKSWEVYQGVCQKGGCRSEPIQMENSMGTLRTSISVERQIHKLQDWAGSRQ

T1 sequence (Q9HC97 whole entry): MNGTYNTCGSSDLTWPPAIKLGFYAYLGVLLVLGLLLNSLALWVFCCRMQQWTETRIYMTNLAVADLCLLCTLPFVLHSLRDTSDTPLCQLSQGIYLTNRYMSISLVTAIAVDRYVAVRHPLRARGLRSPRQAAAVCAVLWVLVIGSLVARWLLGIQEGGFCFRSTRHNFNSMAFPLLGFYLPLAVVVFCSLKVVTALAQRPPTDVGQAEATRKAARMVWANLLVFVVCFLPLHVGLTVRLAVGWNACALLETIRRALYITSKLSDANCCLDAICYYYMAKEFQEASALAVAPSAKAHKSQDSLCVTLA
Chain of Beta-2 adrenergic receptor (Homo sapiens) (P07550 whole entry, looked up): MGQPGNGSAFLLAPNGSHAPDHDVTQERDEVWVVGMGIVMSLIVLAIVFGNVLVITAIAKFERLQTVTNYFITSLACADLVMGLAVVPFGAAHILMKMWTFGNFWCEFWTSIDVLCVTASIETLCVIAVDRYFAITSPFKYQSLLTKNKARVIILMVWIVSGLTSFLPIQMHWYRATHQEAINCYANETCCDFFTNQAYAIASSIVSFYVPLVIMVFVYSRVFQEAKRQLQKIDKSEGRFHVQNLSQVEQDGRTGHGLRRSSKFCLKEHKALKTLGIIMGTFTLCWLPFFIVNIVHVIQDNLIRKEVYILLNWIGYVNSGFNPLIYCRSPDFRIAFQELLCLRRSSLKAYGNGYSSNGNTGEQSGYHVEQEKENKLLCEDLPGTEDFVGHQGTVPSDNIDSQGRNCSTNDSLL
Chain of Histamine H1 receptor (Homo sapiens) (P35367 whole entry): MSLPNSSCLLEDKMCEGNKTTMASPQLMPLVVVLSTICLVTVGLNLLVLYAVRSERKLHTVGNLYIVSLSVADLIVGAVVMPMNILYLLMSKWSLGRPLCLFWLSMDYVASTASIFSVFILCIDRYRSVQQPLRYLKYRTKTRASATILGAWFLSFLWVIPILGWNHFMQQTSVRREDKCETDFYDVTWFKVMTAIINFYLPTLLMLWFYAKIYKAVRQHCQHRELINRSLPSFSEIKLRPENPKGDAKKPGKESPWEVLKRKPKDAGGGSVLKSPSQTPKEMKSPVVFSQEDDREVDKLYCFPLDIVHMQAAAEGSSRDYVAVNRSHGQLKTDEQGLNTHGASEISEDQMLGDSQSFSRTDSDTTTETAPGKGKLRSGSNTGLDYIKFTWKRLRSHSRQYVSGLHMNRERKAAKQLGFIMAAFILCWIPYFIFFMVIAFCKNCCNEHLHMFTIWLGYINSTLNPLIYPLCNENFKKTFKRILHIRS
Chain of Hydroxycarboxylic acid receptor 2 (Homo sapiens) (Q8TDS4 whole entry): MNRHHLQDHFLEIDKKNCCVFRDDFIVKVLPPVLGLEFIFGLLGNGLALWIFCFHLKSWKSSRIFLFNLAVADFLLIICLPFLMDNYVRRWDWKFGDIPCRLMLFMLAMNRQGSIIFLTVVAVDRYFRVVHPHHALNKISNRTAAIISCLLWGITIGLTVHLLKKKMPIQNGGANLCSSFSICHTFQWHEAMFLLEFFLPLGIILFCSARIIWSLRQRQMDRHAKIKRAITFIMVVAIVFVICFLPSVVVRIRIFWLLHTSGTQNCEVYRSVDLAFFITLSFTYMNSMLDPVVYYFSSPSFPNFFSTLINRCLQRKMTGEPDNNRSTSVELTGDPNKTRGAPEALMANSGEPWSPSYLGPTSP

Row | SMILES | EC50 ([1]; read-out: EC50) [nM] | IC50 [2] [nM] | Activity [3] | further results
1 | N#Cc1cc2cc(Br)cc([N+](=O)[O-])c2oc1=O | 700 | 650 | inactive | 
2 | CC(C)c1ccc2oc3nc(N)c(C(=O)O)cc3c(=O)c2c1 [AMLEXANOX] |  |  |  | EC50 [4]: 4000 nM
3 | COc1c(Br)cc2cc(C(=O)O)c(=O)oc2c1Br | 890 | 750 | inactive | 
4 | O=C(O)c1cc2cc(Br)cc([N+](=O)[O-])c2oc1=O | 4270 | 3750 | inactive | 
5 | O=C(O)c1cc(=O)c2c(OCC(O)COc3cccc4oc(C(=O)O)cc(=O)c34)cccc2o1 [CROMOLYN] |  |  |  | EC50 [5]: 52 nM; EC50 [4]: 7000 nM
6 | O=c1oc2c(Br)c(O)c(Br)cc2cc1-c1nnn[nH]1 | 68 | 23 | inactive | EC50 ([1]; read-out: pEC50 (converted)): 66.7 nM; EC50 [6]: 1540 nM; Efficacy [7]: 126%
7 | N#Cc1cc2ccccc2oc1=O |  |  |  | EC50 [1]: Not Active
8 | O=C(O)c1cc2cc(Br)ccc2oc1=O | 10800 | 11300 | inactive | 
9 | O=c1oc2cc(O)c(Br)cc2cc1-c1nnn[nH]1 | 710 | 483 | inactive | 
10 | N#Cc1cc2cc(Cl)ccc2oc1=O | 21400 | 21400 | inactive | 
11 | N#Cc1cc(NC(=O)C(=O)O)c(Cl)c(NC(=O)C(=O)O)c1 [LODOXAMIDE] |  |  |  | EC50 [4]: 4000 nM
12 | O=C(O)c1cc2cc(Br)c(O)c([N+](=O)[O-])c2oc1=O | 51 | 31 | inactive | EC50 [6]: 479 nM; Efficacy [7]: 111%
13 | N#Cc1cc2cc(Br)cc(Br)c2oc1=O | 17700 | 14900 | inactive | 
14 | O=c1oc2c([N+](=O)[O-])c(O)c(Br)cc2cc1-c1nnn[nH]1 | 5.8 | 8.6 | inactive | Activity [2]: Dose-dependent effect; EC50 [6]: 197 nM; Efficacy [7]: 104%; Activity [8]: inactive; Activity [9]: inactive; Activity [10]: inactive; Activity [11]: inactive; Activity [12]: inactive
15 | N#Cc1cc2cc(Br)c(O)c(Br)c2oc1=O | 2330 | 2890 | inactive | 
16 | COc1c(Br)cc2cc(C#N)c(=O)oc2c1[N+](=O)[O-] | 2910 | 1690 | inactive | 
17 | O=C(O)c1cc2cc(Br)cc(Br)c2oc1=O | 1750 | 1080 | inactive | 

Row | SMILES | EC50 ([1]; read-out: EC50) [nM] | IC50 [2] [nM] | Activity [3] | further results
18 | COc1c(Br)cc2cc(-c3nnn[nH]3)c(=O)oc2c1[N+](=O)[O-] | 2660 | 2820 | inactive | 
19 | O=C(O)c1cc2cc(Cl)cc(Cl)c2oc1=O | 2020 | 2300 | inactive | 
20 | O=C(O)c1cc2cc(Br)c(O)cc2oc1=O | 4340 | 3760 | inactive | 
21 | O=C(O)c1cc2ccccc2oc1=O [COUMARIN-3-CARBOXYLIC ACID] | 92300 | 100000 | inactive | 
22 | COc1cc2oc(=O)c(-c3nnn[nH]3)cc2cc1Br | 14800 | 14100 | inactive | 
23 | O=c1oc2ccccc2cc1-c1nn[nH]n1 | 6760 | 5080 | inactive | 
24 | O=c1oc2c([N+](=O)[O-])c(O)c([N+](=O)[O-])cc2cc1-c1nnn[nH]1 | 14 | 13 | inactive | EC50 [6]: 288 nM; Efficacy [7]: 107%
25 | N#Cc1cc2cc(Br)c(O)cc2oc1=O | 9270 | 9330 | inactive | 
26 | O=C(O)c1cc2cc(Cl)ccc2oc1=O | 13500 | 13200 | inactive | 
27 | O=c1oc2c([N+](=O)[O-])cc(Br)cc2cc1-c1nnn[nH]1 | 330 | 330 | inactive | 
28 | COc1c(Br)cc2cc(C#N)c(=O)oc2c1Br | 8220 | 590 | inactive | 
29 | COc1c(Br)cc2cc(-c3nnn[nH]3)c(=O)oc2c1Br | 1410 | 460 | inactive | EC50 [6]: 14100 nM; Efficacy [7]: 86.4%
30 | CCCOc1ccccc1-c1nc2[nH]nnc2c(=O)[nH]1 |  |  |  | Efficacy [7]: 100%
31 | O=C(O)c1cc2cc(Br)c(O)c(Br)c2oc1=O | 150 | 56 | inactive | EC50 [6]: 3630 nM; Efficacy [7]: 168%
32 | N#Cc1cc2cc(Cl)cc(Cl)c2oc1=O | 8610 | 8610 | inactive | 
33 | O=c1oc2c(Br)cc(Br)cc2cc1-c1nnn[nH]1 | 930 | 380 | inactive | EC50 [6]: 7050 nM; Efficacy [7]: 81.3%

— ChEMBL document CHEMBL4041526, “Discovery of 2H-Chromen-2-one Derivatives as G Protein-Coupled Receptor-35 Agonists” (J Med Chem, 2017)
